# According to ChEMBL document CHEMBL5303300, “EUbOPEN Chemogenomics Library - Multiplex” (2023):
# Values joined by “and” are separate entries in the source; they are usually repeats but may differ in a detail not shown here. Equal values may be shown once.
# Tested on: Fibroblast
# Assay: Multiplex assay against human fibroblast
# Format: toxicity, cell-based
# Details: number of replicates 2
# Outline: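 On a CQ1 microscope at 37°C and 5% CO2, live cells were imaged after compound addition. They had been stained at seeding with Hoechst33342, BioTracker Green Microtubule Cytoskeleton Dye, MitoTracker Red and Annexin V Alexa Fluor 680. CellPathfinder machine-learning gating assigned cells to Hoechst high-intensity objects or normal cells, normal cells to healthy, pyknosed or fragmented nuclei, and pyknosed cells to mitotic or apoptotic. Tubulin, mitochondrial-mass and membrane-permeability phenotypes are per cents of healthy-nucleus cells.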
# [1] = 12 h, 1 µM, compound concentration 1 uM
# [2] = 12 h, 10 µM, compound concentration 10 uM
# [3] = 24 h, 1 µM, compound concentration 1 uM
# [4] = 24 h, 10 µM, compound concentration 10 uM
# [5] = 48 h, 1 µM, compound concentration 1 uM
# [6] = 48 h, 10 µM, compound concentration 10 uM
smiles,measurement,setting,value
Cc1onc(-c2ccccc2Cl)c1C(=O)N(C)c1ccc(Cl)cc1,Population Apoptotic (%),[1],35%
same,Population Fragmented Nuclei (%),[1],11% and 12%
same,Population Healthy Nuclei (%),[1],66% and 69%
same,Population Hoechst High Intensity Objects (%),[1],0%
same,Population Membrane Permeable-Phenotype (%),[1],6% and 8%
same,Population Mitochondria Different-Phenotype (%),[1],0%
same,Population Mitotic Cells (%),[1],64%
same,Population Normal (%),[1],100%
same,Population Pyknosed Nuclei (%),[1],22% and 18%
same,Population Tubulin-Different-Phenotype (%),[1],16% and 12%
same,Total Cell Count,[1],167 and 197
same,Population Apoptotic (%),[2],36% and 47%
same,Population Fragmented Nuclei (%),[2],8%
same,Population Healthy Nuclei (%),[2],67% and 72%
same,Population Hoechst High Intensity Objects (%),[2],0%
same,Population Membrane Permeable-Phenotype (%),[2],8% and 11%
same,Population Mitochondria Different-Phenotype (%),[2],2%
same,Population Mitotic Cells (%),[2],63% and 52%
same,Population Normal (%),[2],100%
same,Population Pyknosed Nuclei (%),[2],24% and 18%
same,Population Tubulin-Different-Phenotype (%),[2],18% and 15%
same,Total Cell Count,[2],185 and 192
same,Population Apoptotic (%),[3],44% and 31%
same,Population Fragmented Nuclei (%),[3],8% and 13%
same,Population Healthy Nuclei (%),[3],66% and 64%
same,Population Hoechst High Intensity Objects (%),[3],0%
same,Population Membrane Permeable-Phenotype (%),[3],7% and 6%
same,Population Mitochondria Different-Phenotype (%),[3],0%
same,Population Mitotic Cells (%),[3],55% and 68%
same,Population Normal (%),[3],100%
same,Population Pyknosed Nuclei (%),[3],24% and 22%
same,Population Tubulin-Different-Phenotype (%),[3],13% and 9%
same,Total Cell Count,[3],157 and 204
same,Population Apoptotic (%),[4],56% and 57%
same,Population Fragmented Nuclei (%),[4],5% and 8%
same,Population Healthy Nuclei (%),[4],72% and 74%
same,Population Hoechst High Intensity Objects (%),[4],0%
same,Population Membrane Permeable-Phenotype (%),[4],5% and 8%
same,Population Mitochondria Different-Phenotype (%),[4],4% and 0%
same,Population Mitotic Cells (%),[4],43% and 42%
same,Population Normal (%),[4],100% and 99%
same,Population Pyknosed Nuclei (%),[4],22% and 17%
same,Population Tubulin-Different-Phenotype (%),[4],15% and 11%
same,Total Cell Count,[4],166 and 203
same,Population Apoptotic (%),[5],42% and 56%
same,Population Fragmented Nuclei (%),[5],8% and 14%
same,Population Healthy Nuclei (%),[5],72% and 68%
same,Population Hoechst High Intensity Objects (%),[5],0%
same,Population Membrane Permeable-Phenotype (%),[5],2% and 3%
same,Population Mitochondria Different-Phenotype (%),[5],0%
same,Population Mitotic Cells (%),[5],57% and 43%
same,Population Normal (%),[5],100%
same,Population Pyknosed Nuclei (%),[5],18% and 17%
same,Population Tubulin-Different-Phenotype (%),[5],9% and 4%
same,Total Cell Count,[5],148 and 214
same,Population Apoptotic (%),[6],65% and 54%
same,Population Healthy Nuclei (%),[6],77% and 74%
same,Population Hoechst High Intensity Objects (%),[6],0%
same,Population Membrane Permeable-Phenotype (%),[6],7% and 4%
same,Population Mitochondria Different-Phenotype (%),[6],1% and 0%
same,Population Mitotic Cells (%),[6],34% and 45%
same,Population Normal (%),[6],100%
same,Population Pyknosed Nuclei (%),[6],18% and 9%
same,Population Tubulin-Different-Phenotype (%),[6],11% and 8%
same,Total Cell Count,[6],157 and 221
CS(=O)(=O)c1ccc(C(=O)Nc2cccc(COc3ccc(Br)cc3CN[C@H]3CCC[C@@H]3O)c2)c(Cl)c1.O=CO,Population Apoptotic (%),[1],24% and 46%
same,Population Healthy Nuclei (%),[1],71% and 64%
same,Population Hoechst High Intensity Objects (%),[1],0%
same,Population Mitotic Cells (%),[1],75% and 53%
same,Population Normal (%),[1],99% and 100%
same,Population Pyknosed Nuclei (%),[1],20%
same,Total Cell Count,[1],223 and 167
same,Population Apoptotic (%),[2],52% and 50%
same,Population Healthy Nuclei (%),[2],43% and 57%
same,Population Hoechst High Intensity Objects (%),[2],1% and 0%
same,Population Mitotic Cells (%),[2],47% and 50%
same,Population Normal (%),[2],98% and 99%
same,Population Pyknosed Nuclei (%),[2],42%
same,Total Cell Count,[2],187 and 221
same,Population Apoptotic (%),[3],44% and 73%
same,Population Healthy Nuclei (%),[3],68% and 59%
same,Population Hoechst High Intensity Objects (%),[3],0%
same,Population Normal (%),[3],100%
same,Total Cell Count,[3],219 and 171
same,Population Apoptotic (%),[4],62% and 72%
same,Population Healthy Nuclei (%),[4],58% and 51%
same,Population Hoechst High Intensity Objects (%),[4],0%
same,Population Mitotic Cells (%),[4],37% and 27%
same,Population Normal (%),[4],99% and 97%
same,Population Pyknosed Nuclei (%),[4],32%
same,Total Cell Count,[4],202 and 182
same,Population Apoptotic (%),[5],75% and 70%
same,Population Healthy Nuclei (%),[5],70% and 68%
same,Population Hoechst High Intensity Objects (%),[5],0%
same,Population Mitotic Cells (%),[5],24% and 29%
same,Population Normal (%),[5],99% and 100%
same,Population Pyknosed Nuclei (%),[5],20%
same,Total Cell Count,[5],218 and 154
same,Population Apoptotic (%),[6],87% and 86%
same,Population Healthy Nuclei (%),[6],71% and 55%
same,Population Hoechst High Intensity Objects (%),[6],0% and 1%
same,Population Normal (%),[6],99% and 98%
same,Population Pyknosed Nuclei (%),[6],20%
same,Total Cell Count,[6],197 and 190
